The entries come from a sample that favours hits as a whole.
PTK2B oligo ant: blocks oligomerization of human Pyk2 in cells; Q293 cells, Pyk2 FERM NanoBiT luminescence; hits give low values; 99,000 tested, 0.83% active; z-score (the deposit names both 25 µM and 10 µM); Q14289;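 active = Z-score of -3 or lower, scaled per plate to the spread of control and sample wells; inactive = z-score above -3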;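 also: negative z-score means lost luminescence so less FERM oligomerization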
Lung fibro prol: blocks proliferation of human lung fibroblasts. LL 47 human lung fibroblast viability, ATP luminescence; hits give low values. viability, % at 10 µM. 85,000 tested, 1.1% active;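 active = viability at or below 50% in the single dose screen; inactive = viability above 50%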;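 also: compound exposure lasted 72 h before the ATP readout; 100% = median luminescence of untreated cell-only wells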
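Material: Human LL 47 lung fibroblast cells | Input: 1,150 cells/well | Buffer or medium: IMEM plus 15% FBS | Compound dosing: 0.1% DMSO in all compound wells | Times: Overnight cell rest, 72 h compound treatment at 37 °C | Signal: CellTiter-Glo luminescence measuring cellular ATP | Measure: % viability versus median cells-only luminescence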
HCT116 bCat-KO: beta-catenin-lacking colon tumor cell growth suppression | 140,000 tested, 1.5% active | viability, % at 10 µM | AID 818 | HCT116 beta-catenin knockout viability, CellTiter-Glo, 60 h; hits give low values;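 active = viability at or under a set limit, the compound median less 4 SD, cut at about 6% in these data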;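 also: 0% = Hyamine 1622 control at 20 µM and 100% = untreated cell control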
HUVEC inhibit: inhibitors of human endothelial cell proliferation; viability, % at 10 µM (by protocol); 86,000 tested, 1.1% active; HUVEC proliferation, CellTiter-Glo luminescence, 72 h; hits give low values;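 active = viability at or below 30%; inactive = viability above 30%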;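 also: 100% = median luminescence of DMSO-only cell control wells on each plate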
H69AR growth 86K: blocks growth of human H69AR lung tumor cells; H69AR lung tumor viability, ATP luminescence, 72 h; hits give low values; viability, % at 10 µM; 85,000 tested, 6% active; AID 598;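 active = viability at or below 40%; inactive = viability above 40%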;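 also: multidrug resistant small cell line overexpressing MRP-1 efflux transporter; 100% = mean luminescence of untreated control wells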
HCT116 PTEN-null: suppresses growth of cells with PTEN deletion | 140,000 tested, 1.2% active | HCT116 PTEN-null viability, CellTiter-Glo, 60 h; hits give low values | AID 827 | viability, % at 10 µM;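 active = viability at or below a set limit, 4 SD under the median of all tested compounds, cut at about 3.7% in these data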;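 also: PTEN knockout HCT116 line with beta catenin targeted HCT116 as companion control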
Starred values were filed as active, the others as inactive; nt = not tested or not shown.

SMILES | PTK2B oligo ant | Lung fibro prol | HCT116 bCat-KO | HUVEC inhibit | H69AR growth 86K | HCT116 PTEN-null
Cc1nn(-c2cc(N3CCCC3)ccc2[N+](=O)[O-])c(=O)c2ccccc12 | -3 | 103 | 91 | 83 | 33* | 88
Cc1cc(C)c(S(=O)(=O)n2c([N+](=O)[O-])cnc2C)c(C)c1 | nt | nt | 94 | nt | nt | 94
CC(C)Oc1ccc(C2/C(=C(/O)c3ccc(F)cc3)C(=O)C(=O)N2CCCN(C)C)cc1 (stereo not given) | nt | 105 | nt | 96 | 100 | nt
NC(=O)SCC(=O)Nc1ccc(Cl)cc1 | 0.01 | nt | 95 | nt | nt | 97
CCCc1sc(N/N=C/c2ccccn2)nc1-c1ccc(Br)cc1 | -0.42 | 29* | 7 | 5.2* | 11* | 11
Fc1ccc(NC(=S)NC23CN4CN(CN(C4)C2)C3)cc1 | 1.1 | nt | 92 | nt | nt | 92
COc1ccc(NC(=O)c2cc(-c3ccc(C)o3)nc3ccccc23)cc1OC | 1.4 | 88 | 50 | 70 | 35* | 45
CSc1ccccc1NC(=O)Nc1ccc(Cl)cc1 | -1.9 | 84 | 29 | 47 | 35* | 20
COC(=O)C/C=C/[C@@H](C)[C@@H](/C=N/OC[C@@H](C)[C@H](OCc1ccccc1)C(C)C)NS(=O)(=O)c1ccc(C)cc1 | nt | nt | 74 | nt | nt | 58
CCN(CC)c1ccc(/C=C(/C#N)c2nc3ccc(C)cc3[nH]2)c(OC(C)C)c1 | -3.1* | nt | 84 | nt | nt | 69
CCOC(=O)N1CCN(C(=O)C(C)N(c2ccc(Oc3ccccc3)cc2)S(C)(=O)=O)CC1 (stereo not given) | -0.24 | nt | 49 | 111 | 34* | 45
CCOc1cc(/C=N/Nc2nc(-c3cccc(S(=O)(=O)N4CCCC4)c3)cs2)ccc1O | nt | nt | 78 | nt | nt | 69
CCn1cc([N+](=O)[O-])c(C(=O)N2N=C(c3ccc(OC)cc3OC)CC2c2ccccc2O)n1 (stereo not given) | nt | nt | 68 | nt | nt | 81
CCOC(=O)Cn1c(=O)oc2cc(S(=O)(=O)Nc3cccc(C)c3)ccc21 | nt | 101 | 5.2* | 83 | 101 | 16
CCN(CC)c1ccc(N=Cc2ccccc2[N+](=O)[O-])cc1 | nt | nt | 46 | nt | nt | 53
C=CCN(C(=O)c1cccc(S(=O)(=O)N2CCN(C)CC2)c1)c1nc(-c2ccccc2)cs1 | 0.88 | nt | 46 | nt | nt | 46
COc1ccc(C2c3ccc4ccccc4c3Oc3ncn4nc(Cc5ccccc5)nc4c32)cc1OC (stereo not given) | nt | nt | 84 | nt | nt | 71
Fc1ccc2c(c1)C(c1ccncc1)=NNC(c1cccnc1)=N2 | 0.74 | nt | 103 | nt | nt | 97
COc1ccc(-c2nnc(SCC(=O)N3CCN(c4ccccc4)CC3)o2)cc1OC | nt | 94 | 91 | 66 | 14* | 87
CCc1nnc2n1N=C(c1ccc(OC)cc1)CS2 | 0.55 | 86 | 66 | 73 | 19* | 68
Cc1ccc2nc(/C(C#N)=C\c3ccc(Oc4ccc(C(F)(F)F)cc4[N+](=O)[O-])cc3)[nH]c2c1 | nt | nt | 39 | nt | nt | 28
Cn1cc(C(=O)c2ccc(Cl)cc2Cl)cc1C(=O)N/N=C(\N)COc1ccc(F)cc1 | -0.82 | 82 | 23 | 86 | 25* | 18
CCOc1ccc(-c2[nH]ncc2Oc2ccccc2OC)c(O)c1 | -3* | 97 | 86 | 84 | 46 | 86
CC1(C)CC(=O)C2=C(C1)OC(N)=C(C#N)C2c1ccccc1 (stereo not given) | 0.47 | 95 | 95 | 97 | 90 | 82
CCCCNc1ncnc2c1cnn2-c1ccc(Cl)cc1 | nt | 59 | 19 | 60 | 19* | 23
SMILES | PTK2B oligo ant | Lung fibro prol | HCT116 bCat-KO | HUVEC inhibit | H69AR growth 86K | HCT116 PTEN-null
COc1ccc(NC(=S)NN(C)C(=S)Nc2ccc(OC)cc2)cc1 | nt | nt | 42 | nt | nt | 35
C/C(=N\NC(=O)C(C)Oc1ccc([N+](=O)[O-])cc1)c1ccccn1 (stereo not given) | -0.18 | nt | 4.6* | nt | nt | 6
O=C(c1cn(-c2ccccc2)nc1-c1cccs1)N(CCO)Cc1ccccc1 | -1.3 | 96 | 47 | 75 | 23* | 39
O=C(c1oc(=O)c2ccccc2c1-c1ccccc1)N1CCN(C2CCCCC2)CC1 | nt | 98 | 89 | 104 | 107 | 98
N#CCSc1nc2cc(C(=O)N3CCC(C(N)=O)CC3)ccc2c2nc3ccccc3n12 | -0.56 | 99 | 5.0* | 86 | 63 | 7
O=C(NCCN1CCOCC1)c1ccc2ccccc2n1 | 0.31 | 99 | 89 | 87 | 75 | 97
CCCCCn1c(N)c(-c2nc3ccccc3s2)c2c([N+](=O)[O-])nn(C)c(=O)c21 | 0.98 | 60 | 27 | 54 | 15* | 8

Assay outcomes (PubChem)
